{"data": "Measured values from different studies", "PLG trypsin-like site": "Plasminogen, trypsin-like site (PLG, Homo sapiens, UniProt P00747)", "CA2": "Carbonic anhydrase 2 (CA2, Homo sapiens, UniProt P00918)", "OPRD1": "Delta-type opioid receptor (OPRD1, Homo sapiens, UniProt P41143)", "ADRA2A": "Alpha-2A adrenergic receptor (ADRA2A, Homo sapiens, UniProt P08913)", "gag-pol reverse transcriptase": "Gag-Pol polyprotein, reverse transcriptase (gag-pol, Human immunodeficiency virus 1, UniProt P03366)", "note": "Protocols differ between the studies behind these lines."}
{"SMILES": "CC(C)(C)[C@H](NC(=O)[C@H](CCONC(=N)N)NC(=O)Cc1ccc(CNC(=N)N)cc1)C(=O)N[C@@H](CCCCN)C(=O)NCc1ccc(C(=N)N)cc1", "target": "PLG trypsin-like site", "assay": "enzyme activity, inhibitor", "conditions": "pH 8", "endpoint": "Ki", "result": "28 µM"}
{"SMILES": "On1c(=S)ccc2ccccc21", "target": "CA2", "assay": "enzyme activity, inhibitor, absorbance", "conditions": "pH 8", "endpoint": "Ki", "result": "730 µM"}
{"SMILES": "CCCC[C@H](CNCc1ccccc1)N1CCN(CC2CCCCCC2)[C@H](Cc2ccc(O)cc2)C1", "target": "OPRD1", "assay": "cell-free assay", "endpoint": "IC50", "result": "> 10 µM"}
{"SMILES": "Cc1cc(O)cc(C)c1C[C@H](N)C(=O)N[C@H](C)C(=O)NCC(=O)N[C@@H](Cc1ccc(Cl)cc1)C(=O)N(C)CCC[C@@]1(c2ccc(F)cc2)OCc2cc(C#N)ccc21", "target": "ADRA2A", "assay": "ligand displacement, radioligand", "endpoint": "Ki", "result": "4.7 µM"}
{"SMILES": "O=C(CCCOc1cccc(Br)c1)N[C@H]1C[C@@H]2C[C@@H]2C1=O (relative stereo)", "target": "Transcriptional activator protein LasR (lasR, Pseudomonas aeruginosa, UniProt P25084, R61A)", "assay": "reporter gene, agonist", "endpoint": "EC50", "result": "130 nM"}
{"SMILES": "CCC[C@H](CNC)NC[C@@H](CCC)NCC1CCCCCC1", "target": "OPRD1", "assay": "cell-free assay", "endpoint": "IC50", "result": "> 10 µM"}
{"SMILES": "Cc1cn([C@@H]2CC[C@H](OC(C(=O)O)C(=O)O)C2)c(=O)[nH]c1=O", "target": "gag-pol reverse transcriptase", "assay": "enzyme activity, inhibitor", "endpoint": "Ki", "result": "6.6 µM"}
{"SMILES": "CNC[C@H](Cc1ccc(O)cc1)NC[C@H](Cc1ccc(O)cc1)NCC1CCC(C)CC1 (some centres unmarked)", "target": "OPRD1", "assay": "cell-free assay", "endpoint": "IC50", "result": "> 10 µM"}
{"SMILES": "Cc1cc(/C=C/C#N)cc(C)c1Nc1ccnc(Nc2ccc(C#N)cc2)n1", "target": "gag-pol reverse transcriptase", "assay": "binding, SPR", "endpoint": "Kd", "result": "2530 nM"}
{"SMILES": "CC(C)(C)[C@H](NC(=O)[C@H](CCCNC(=N)N)NC(=O)Cc1ccc(CN)cc1)C(=O)N[C@@H](CCONC(=N)N)C(=O)NCc1ccc(C(=N)N)cc1", "target": "PLG trypsin-like site", "assay": "enzyme activity, inhibitor", "conditions": "pH 8", "endpoint": "Ki", "result": "3.3 µM"}
{"SMILES": "CS(=O)(=O)c1cccc(OCCCC(=O)N[C@H]2C[C@@H]3C[C@@H]3C2=O)c1 (relative stereo)", "target": "Transcriptional activator protein LasR (lasR, Pseudomonas aeruginosa, UniProt P25084, Y93F)", "assay": "reporter gene, agonist", "endpoint": "EC50", "result": "500 nM"}
{"SMILES": "CC(C)(C)[C@H](NC(=O)[C@H](CCONC(=N)N)NC(=O)Cc1ccc(CN)cc1)C(=O)N[C@@H](CCCCN)C(=O)NCc1ccc(C(=N)N)cc1", "target": "PLG trypsin-like site", "assay": "enzyme activity, inhibitor", "conditions": "pH 8", "endpoint": "Ki", "result": "21 µM"}
{"SMILES": "O=C(NCc1ccncc1)Nc1ccc(S(=O)(=O)N2CC3CCC(C2)O3)cc1", "target": "Nicotinamide phosphoribosyltransferase (NAMPT, Homo sapiens, UniProt P43490)", "assay": "ligand displacement, FP", "endpoint": "Kd", "result": "2000 to 6000 nM"}
{"SMILES": "Cn1cc(-c2cccc(N3CCc4c(sc5c4CC(C)(C)C5)C3=O)c2CO)cc(Nc2ccncn2)c1=O", "target": "Receptor tyrosine-protein kinase erbB-2 (ERBB2, Homo sapiens, UniProt P04626)", "assay": "enzyme activity, inhibitor, FRET", "endpoint": "Ki", "result": "1.75 µM"}
{"SMILES": "C[C@H](N)Cn1ncc2ccc3c(c21)CCCO3", "target": "ADRA2A", "assay": "ligand displacement, radioligand", "endpoint": "Ki", "result": "6.26 µM"}
{"SMILES": "CCC(C)[C@@H](CNC)N1CCN(CCC2CC3CCC2C3)[C@H](C(C)C)C1 (some centres unmarked)", "target": "OPRD1", "assay": "cell-free assay", "endpoint": "IC50", "result": "> 10 µM"}
{"SMILES": "Cc1ccnc(S)c1", "target": "CA2", "assay": "enzyme activity, inhibitor, absorbance", "conditions": "pH 8", "endpoint": "Ki", "result": "7000 µM"}
